Compound activity (PubChem BioAssay)
In the library only some 1.4% were active in any assay of this set; here they are far more common.
FXIa inh 1536 = blocks human coagulation factor XIa protease activity | 220,000 compounds, 0.14% hits | purified FXIa, Boc-Glu-Ala-Arg-AMC fluorogenic substrate | inhibition, % at 5 µM | AID 798;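 active = inhibition of at least 40%; inactive = inhibition below 40%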;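 also: fluorescence of freed AMC excited at 355 nm; 0% = enzyme without compound and 100% = no enzyme blank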
Furin inh = inhibitors of human furin. purified furin, fluorogenic substrate cleavage. P09958. inhibition, % at 20 µM or 30 µM. 220,000 compounds, 0.061% hits; in the data active = inhibition above about 25%
Target sequence (P09958 108-714 limits assumed): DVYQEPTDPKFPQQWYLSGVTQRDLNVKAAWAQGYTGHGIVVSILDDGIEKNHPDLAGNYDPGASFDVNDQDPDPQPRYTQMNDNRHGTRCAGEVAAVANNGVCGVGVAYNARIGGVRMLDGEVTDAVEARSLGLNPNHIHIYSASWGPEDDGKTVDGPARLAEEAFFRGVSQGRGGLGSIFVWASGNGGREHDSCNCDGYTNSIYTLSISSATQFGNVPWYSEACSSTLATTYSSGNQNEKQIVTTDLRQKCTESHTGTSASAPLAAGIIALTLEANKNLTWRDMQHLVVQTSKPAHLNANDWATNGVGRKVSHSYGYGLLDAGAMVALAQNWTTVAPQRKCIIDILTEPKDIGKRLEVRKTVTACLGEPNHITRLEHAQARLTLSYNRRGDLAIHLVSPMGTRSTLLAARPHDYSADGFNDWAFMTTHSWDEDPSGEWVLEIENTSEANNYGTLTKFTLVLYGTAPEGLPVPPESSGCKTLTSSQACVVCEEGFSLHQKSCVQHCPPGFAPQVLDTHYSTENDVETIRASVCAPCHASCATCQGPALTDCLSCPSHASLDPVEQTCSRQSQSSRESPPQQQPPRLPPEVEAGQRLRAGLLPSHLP
FXIIa inh = blocks human coagulation factor XIIa protease activity; P00748; purified FXIIa, Boc-QGR-AMC fluorogenic substrate, 2 h; inhibition, % at 5 µM; 220,000 compounds, 0.3% hits; in the data active = inhibition above about 40%;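 also: 0% = enzyme with no compound and 100% = blank without enzyme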
Calpain2 inh = calpain II (pig) inhibition | purified calpain II, fluorogenic peptide substrate, 30 min | inhibition, % at 16 µM | 220,000 compounds, 0.37% hits | AID 1236;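 active = inhibition above about 50%, limit read from the data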
KLK5 inh = inhibitors of human kallikrein 5 | Q9Y337 | recombinant hK5, fluorogenic AMC substrate cleavage | inhibition, % at 5 µM | 210,000 compounds, 0.59% hits | AID 873;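 active = inhibition of 40% or more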;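 also: 0% = enzyme controls without compound and 100% = no-enzyme blanks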
thrombin 1536 = inhibitors of human thrombin. P00734. alpha-thrombin, Boc-VPR-AMC fluorogenic substrate cleavage. inhibition, % at 5 µM. 220,000 compounds, 0.26% hits. AID 1046;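 active = inhibition at or above 40%; inactive = inhibition below 40%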;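 also: 0% = enzyme with no compound and 100% = wells without enzyme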
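System: human alpha-thrombin protein; Compound dosing: one concentration per compound, 5 µM, with 0.2% DMSO; Timing: reaction at room temperature; Technique: AMC fluorescence, 355/460 nm; Controls: enzyme without compound as high, wells lacking enzyme as low.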
Active calls of the source: *; i = inactive; . = no result given.

SMILES	FXIa inh 1536	Furin inh	FXIIa inh	Calpain2 inh	KLK5 inh	thrombin 1536
CCOc1ccc(N(Cc2ccccc2F)C2=NC3CS(=O)(=O)CC3S2)cc1 (centres undefined)	29	-3	21	6	45*	9
O=C1N(c2ccccc2)C[C@@H]2C[C@@H](c3cccc4c3OCO4)N3CCC[C@@]123	0	-21	5	-9	-2	-2
Cc1noc(C)c1CSc1ccccc1C(=O)Nc1nccs1	-9	-11	-2	27	13	2
Cn1c(NCc2ccco2)nc2c1c(=O)n(Cc1ccc(Cl)c(Cl)c1)c(=O)n2C	-10	-14	11	86*	-13	-7
COc1cccc(C2=CC(c3ccc(OC)c(OC)c3)NC(=S)N2)c1 (centres undefined)	7	-30	1	59*	1	-8
CSc1nc(-c2ccccc2)nc(N)c1C(C)=O	8	-11	7	24	45*	16
COc1cc2c(cc1OC)CN(S(C)(=O)=O)CC2	8	-6	17	-24	-2	3
O=c1nc(SCc2c(F)cccc2Cl)nc(-c2ccc(Cl)cc2)[nH]1	10	-21	10	16	11	5
CCSc1oc(-c2ccco2)nc1S(=O)(=O)c1ccc(F)cc1	-6	-17	10	-94	-10	1
CC(C)CNC(=O)Nc1ccc(F)c(Cl)c1	52*	-8	30	26	14	26
CC1CCCCC1NC(=O)c1ccc(N2CCCC2=O)cc1 (centres undefined)	-2	-20	6	-17	-24	-8
COc1ccccc1-c1cc(C(=O)NCc2cccs2)no1	-1	-28	11	-23	-5	0
CCN(CC)CCCN1C(=O)CSC1c1ccc2c(c1)OCO2 (centres undefined)	3	-16	19	14	52*	20
CCOC(=O)C1CN(S(=O)(=O)c2ccc(OC)cc2)c2cc(CC(=O)OC)ccc2O1 (centres undefined)	-5	-9	3	-11	-8	-5
Cc1ccc(S(=O)(=O)Nc2ccc3c(c2)c2c(n3S(=O)(=O)c3ccc(C)cc3)CCCC2=O)cc1	14	-14	12	42	68*	27
Cc1ccc(NC(=O)CN(c2ccccc2)S(=O)(=O)N(C)C)cc1C	9	-20	20	21	43*	28
CN(C)S(=O)(=O)c1cccc(NC(=S)N2CCCCC2CO)c1 (centres undefined)	4	-22	2	-15	-5	.
C#CCNc1cc(C)nc2ncnn12	7	-26	15	12	39	104*
Fc1ccc(Nc2ccc3ccccc3n2)c(F)c1	104*	2	36	19	47*	36
CC(C(=O)O)N1C(=O)/C(=C/C=C/c2ccco2)SC1=S (centres undefined)	0	5	-5	.	59*	15
Cc1ccccc1OCC(=O)NNC=O	-5	-30	1	-25	-9	-2
CCCCN(CCCC)C(=O)CSc1nnc2n(C)c(=O)c3c4c(sc3n12)CCCC4	7	-24	14	-8	0	-1
Cc1cc(NC(=O)c2ccc3c(c2)C(=O)N(CCC(C)C)C3=O)no1	-9	-13	-2	53*	-27	-11
CCN1CCN(CC(=O)Nc2cc(C)on2)CC1	46*	-6	27	12	42*	3
O=C(CN1C(=O)NC2(CCCc3ccccc32)C1=O)N1CCc2ccccc2C1 (centres undefined)	-4	-22	14	-16	-13	4
SMILES	FXIa inh 1536	Furin inh	FXIIa inh	Calpain2 inh	KLK5 inh	thrombin 1536
CCC(=O)n1nc(-c2ccc(Cl)cc2)nc1NCc1ccccc1	4	0	14	-8	-9	71*
O=c1oc(-c2ccco2)nc2c1cnn2-c1ccccc1	14	-28	48*	-14	21	17
C/C(=N\NS(=O)(=O)c1ccc(C)c([N+](=O)[O-])c1)c1cc2ccccc2o1	12	-6	15	-12	107*	6
Cc1ccc(OCC(=O)N2CCCCC2)c(Br)c1	-1	-20	1	6	48*	3
O=C(Cn1c(-c2ccccn2)nc2ccccc21)N/N=C/c1ccccn1	-2	-16	8	33	-3	-8
Cc1ccc(C(=O)N/N=C(/CC(=O)c2cccs2)C(F)(F)F)cc1	27	-29	24	-27	2	11
COC(=O)c1cccc(NC(=O)CSc2ncn[nH]2)c1	44*	-24	54*	7	-2	2
Cc1ccc(-c2[nH]nc3c2C(c2ccsc2)C(C#N)=C(N)O3)cc1 (centres undefined)	-6	-5	-3	-34	-3	-5
COc1cc(C2Nc3cccc4cccc(c34)N2)cc(OC)c1O	1	-14	9	-47	9	1
COc1ccc2c([N+](=O)[O-])c(Cl)[nH]c2c1	0	-23	8	-103	0	0
CC1(C)C2CC=C(/C=N/n3cnnc3)C1C2 (centres undefined)	17	-10	49*	23	3	2
Cc1ccc(CC(=O)NCc2ccc3c(c2)OCO3)cc1	18	-22	9	4	25	4
CCOc1ccc(C2c3[nH]c4ccccc4c3CCN2C(=O)Cn2cncn2)cc1 (centres undefined)	-5	-27	2	-60	-3	-7
CCNC(=O)C1CCCN1S(=O)(=O)c1ccc(OC)cc1 (centres undefined)	-11	-18	-9	-11	-2	-6
CC(=O)c1ccc(N2CCN(C(=O)/C=C/c3ccc(S(=O)(=O)N4CCOCC4)cc3)CC2)cc1	-5	-29	.	5	-2	-6
COc1ccc(/C=C2/SC(=S)N(n3c(C)ccc3C)C2=O)cc1	1	-11	84*	-78	-14	-8
CC(=O)c1cc(CN2C(=O)c3ccccc3C2=O)cs1	8	-18	15	-12	-3	3
CC(/C=C/c1ccccc1)=N/NC(=O)c1cnccn1	4	27*	11	-15	-9	3
N=C1/C(=C\c2ccc(OC(=O)c3ccco3)cc2)C(=O)N=C2SC=NN12	34	9	30	18	58*	21
O=C(CN(C(=O)c1ccc(Cl)cc1)C1CCCCC1)Nc1ccc(Cl)c([N+](=O)[O-])c1	6	-6	11	9	-6	2
CN(C)c1ccc(-c2nnc(-c3ccc(S(=O)(=O)C(F)F)cc3)o2)cc1	-3	-15	7	-60	-9	-5
